Measured values from ChEMBL document CHEMBL4261538, “Synthesis and molecular docking studies of xanthone attached amino acids as potential antimicrobial and anti-inflammatory agents” (Medchemcomm, 2017).
In brackets after ≈: the same amount, converted by molar mass.

Tests used:
Klebsiella pneumoniae [1] = assay: Antibacterial activity against Klebsiella pneumoniae at 100 ug/ml incubated for 24 hrs by agar well diffusion method; format: functional; conditions: read-out: DIZ
Method in brief: (§1)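 Bacteria grown in nutrient broth at 37 °C for 24 h, then subcultured at room temperature. Compounds dissolved in DMSO at 5 mg mL⁻¹ and 5–20 µL added to 6 mm wells, giving 25, 50, 75, 100 µg per well. Gentamicin was the positive control and DMSO the negative control. Plates held at 37 °C for 24 h, then inhibition zone diameter (mm) measured. Values are means of three determinations.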

Bacillus subtilis [2] = assay: Antibacterial activity against Bacillus subtilis at 50 ug/ml incubated for 24 hrs by agar well diffusion method; format: functional; conditions: read-out: DIZ; method in brief: as §1
Candida albicans [3] = assay: Antifungal activity against Candida albicans incubated for 48 to 72 hrs by microdilution method; format: functional
Method in brief: (§2)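 Sabouraud agar plates inoculated with fungal suspension at 10⁵ CFU mL⁻¹ plus serially diluted compounds and bavistin reference, both in DMSO. Incubated at 25 °C for 48–72 h. MIC is the lowest concentration completely inhibiting growth. Values are means of three determinations.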

Escherichia coli [4] = assay: Antibacterial activity against Escherichia coli incubated for 24 hrs by microdilution method; format: functional
Aspergillus niger [5] = assay: Antifungal activity against Aspergillus niger incubated for 48 to 72 hrs by microdilution method; format: functional; method in brief: as §2
Bacillus subtilis [6] = assay: Antibacterial activity against Bacillus subtilis at 75 ug/ml incubated for 24 hrs by agar well diffusion method; format: functional; conditions: read-out: DIZ; method in brief: as §1
Klebsiella pneumoniae [7] = assay: Antibacterial activity against Klebsiella pneumoniae at 25 ug/ml incubated for 24 hrs by agar well diffusion method; format: functional; conditions: read-out: DIZ; method in brief: as §1
Staphylococcus aureus [8] = assay: Antibacterial activity against Staphylococcus aureus at 50 ug/ml incubated for 24 hrs by agar well diffusion method; format: functional; conditions: read-out: DIZ; method in brief: as §1
Staphylococcus aureus [9] = assay: Antibacterial activity against Staphylococcus aureus incubated for 24 hrs by microdilution method; format: functional
Escherichia coli [10] = assay: Antibacterial activity against Escherichia coli at 75 ug/ml incubated for 24 hrs by agar well diffusion method; format: functional; conditions: read-out: DIZ; method in brief: as §1
Staphylococcus aureus [11] = assay: Antibacterial activity against Staphylococcus aureus at 25 ug/ml incubated for 24 hrs by agar well diffusion method; format: functional; conditions: read-out: DIZ; method in brief: as §1
Erythrocyte = assay: Anti-inflammatory activity in human RBC assessed as inhibition of hypotonic solution-induced hemolysis after 10 mins by spectrophotometric method; format: functional, cell-based
Method in brief: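 Human blood (heparinized) washed with 0.9% saline, packed cells made into a 40% v/v stock in isotonic phosphate buffer (154 mM NaCl, 10 mM sodium phosphate, pH 7.4). Stock RBC mixed with hypotonic buffer (50 mM NaCl, 10 mM phosphate, pH 7.4) plus sample at 20–100 µg mL⁻¹.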

Klebsiella pneumoniae [12] = assay: Antibacterial activity against Klebsiella pneumoniae incubated for 24 hrs by microdilution method; format: functional
Escherichia coli [13] = assay: Antibacterial activity against Escherichia coli at 100 ug/ml incubated for 24 hrs by agar well diffusion method; format: functional; conditions: read-out: DIZ; method in brief: as §1
Staphylococcus aureus [14] = assay: Antibacterial activity against Staphylococcus aureus at 100 ug/ml incubated for 24 hrs by agar well diffusion method; format: functional; conditions: read-out: DIZ; method in brief: as §1
Fusarium oxysporum [15] = assay: Antifungal activity against Fusarium oxysporum at 100 ug/ml incubated for 48 hrs by agar well diffusion method; format: functional; conditions: read-out: DIZ
Method in brief: (§3)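 Compounds dissolved in DMSO at 5 mg mL⁻¹ and 5–20 µL added to 6 mm wells, giving 25, 50, 75, 100 µg per well. Bavistin was the positive control and DMSO the negative control. Plates incubated at 28 °C for 48 h, then inhibition zone diameter (mm) measured. Values are means of three determinations.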

Fusarium oxysporum [16] = assay: Antifungal activity against Fusarium oxysporum at 50 ug/ml incubated for 48 hrs by agar well diffusion method; format: functional; conditions: read-out: DIZ; method in brief: as §3
Staphylococcus aureus [17] = assay: Antibacterial activity against Staphylococcus aureus at 75 ug/ml incubated for 24 hrs by agar well diffusion method; format: functional; conditions: read-out: DIZ; method in brief: as §1
Escherichia coli [18] = assay: Antibacterial activity against Escherichia coli at 50 ug/ml incubated for 24 hrs by agar well diffusion method; format: functional; conditions: read-out: DIZ; method in brief: as §1
Aspergillus niger [19] = assay: Antifungal activity against Aspergillus niger at 75 ug/ml incubated for 48 hrs by agar well diffusion method; format: functional; conditions: read-out: DIZ; method in brief: as §3
Escherichia coli [20] = assay: Antibacterial activity against Escherichia coli at 25 ug/ml incubated for 24 hrs by agar well diffusion method; format: functional; conditions: read-out: DIZ; method in brief: as §1
Fusarium oxysporum [21] = assay: Antifungal activity against Fusarium oxysporum at 25 ug/ml incubated for 48 hrs by agar well diffusion method; format: functional; conditions: read-out: DIZ; method in brief: as §3
Aspergillus niger [22] = assay: Antifungal activity against Aspergillus niger at 50 ug/ml incubated for 48 hrs by agar well diffusion method; format: functional; conditions: read-out: DIZ; method in brief: as §3
Aspergillus niger [23] = assay: Antifungal activity against Aspergillus niger at 25 ug/ml incubated for 48 hrs by agar well diffusion method; format: functional; conditions: read-out: DIZ; method in brief: as §3
Candida albicans [24] = assay: Antifungal activity against Candida albicans at 25 ug/ml incubated for 48 hrs by agar well diffusion method; format: functional; conditions: read-out: DIZ; method in brief: as §3
Klebsiella pneumoniae [25] = assay: Antibacterial activity against Klebsiella pneumoniae at 50 ug/ml incubated for 24 hrs by agar well diffusion method; format: functional; conditions: read-out: DIZ; method in brief: as §1
Bacillus subtilis [26] = assay: Antibacterial activity against Bacillus subtilis at 25 ug/ml incubated for 24 hrs by agar well diffusion method; format: functional; conditions: read-out: DIZ; method in brief: as §1
Candida albicans [27] = assay: Antifungal activity against Candida albicans at 50 ug/ml incubated for 48 hrs by agar well diffusion method; format: functional; conditions: read-out: DIZ; method in brief: as §3
Candida albicans [28] = assay: Antifungal activity against Candida albicans at 100 ug/ml incubated for 48 hrs by agar well diffusion method; format: functional; conditions: read-out: DIZ; method in brief: as §3
Klebsiella pneumoniae [29] = assay: Antibacterial activity against Klebsiella pneumoniae at 75 ug/ml incubated for 24 hrs by agar well diffusion method; format: functional; conditions: read-out: DIZ; method in brief: as §1
Bacillus subtilis [30] = assay: Antibacterial activity against Bacillus subtilis at 100 ug/ml incubated for 24 hrs by agar well diffusion method; format: functional; conditions: read-out: DIZ; method in brief: as §1
Staphylococcus aureus [31] = assay: Induction of cell membrane damage in Staphylococcus aureus assessed as cell content leakage at MIC by spectrophotometric method; format: functional, organism-based; conditions: TDE = time-dependent effect
Method in brief: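 Log-phase S. aureus inoculated into 0.1% sterile peptone water, with an untreated control, and held at 37 °C for 0, 30, 60 and 120 min. 1 mL of broth centrifuged and supernatant OD read at 260 nm to measure released DNA. Run in triplicate, repeated three times.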

Aspergillus niger [32] = assay: Antifungal activity against Aspergillus niger at 100 ug/ml incubated for 48 hrs by agar well diffusion method; format: functional; conditions: read-out: DIZ; method in brief: as §3
Fusarium oxysporum [33] = assay: Antifungal activity against Fusarium oxysporum incubated for 48 to 72 hrs by microdilution method; format: functional; method in brief: as §2
Bacillus subtilis [34] = assay: Antibacterial activity against Bacillus subtilis incubated for 24 hrs by microdilution method; format: functional
Candida albicans [35] = assay: Antifungal activity against Candida albicans at 75 ug/ml incubated for 48 hrs by agar well diffusion method; format: functional; conditions: read-out: DIZ; method in brief: as §3
Fusarium oxysporum [36] = assay: Antifungal activity against Fusarium oxysporum at 75 ug/ml incubated for 48 hrs by agar well diffusion method; format: functional; conditions: read-out: DIZ; method in brief: as §3

Compound	zone of inhibition at 100 µg/mL (Klebsiella pneumoniae [1]) [mm]	zone of inhibition at 50 µg/mL (Bacillus subtilis [2]) [mm]	MIC (Candida albicans [3]) [µg/mL]	MIC (Escherichia coli [4]) [µg/mL]	MIC (Aspergillus niger [5]) [µg/mL]	zone of inhibition at 75 µg/mL (Bacillus subtilis [6]) [mm]	zone of inhibition at 25 µg/mL (Klebsiella pneumoniae [7]) [mm]	zone of inhibition at 50 µg/mL (Staphylococcus aureus [8]) [mm]	MIC (Staphylococcus aureus [9]) [µg/mL]	zone of inhibition at 75 µg/mL (Escherichia coli [10]) [mm]	zone of inhibition at 25 µg/mL (Staphylococcus aureus [11]) [mm]	IC50 (Erythrocyte) [µg/mL]	MIC (Klebsiella pneumoniae [12]) [µg/mL]	zone of inhibition at 100 µg/mL (Escherichia coli [13]) [mm]	zone of inhibition at 100 µg/mL (Staphylococcus aureus [14]) [mm]	zone of inhibition at 100 µg/mL (Fusarium oxysporum [15]) [mm]	zone of inhibition at 50 µg/mL (Fusarium oxysporum [16]) [mm]	zone of inhibition at 75 µg/mL (Staphylococcus aureus [17]) [mm]	zone of inhibition at 50 µg/mL (Escherichia coli [18]) [mm]	zone of inhibition at 75 µg/mL (Aspergillus niger [19]) [mm]	also measured
CC(C)(C)OC(=O)N[C@@H](Cc1ccccc1)C(=O)Oc1ccc2c(=O)c3ccccc3oc2c1	37	26	30 (≈ 65.3 µM)	22 (≈ 47.9 µM)	28 (≈ 60.9 µM)	33	20	25	25 (≈ 54.4 µM)	32	18	38 (≈ 82.7 µM)	26 (≈ 56.6 µM)	34	34	32	22	31	25	35	zone of inhibition at 25 µg/mL (Escherichia coli [20]): 16 mm; zone of inhibition at 25 µg/mL (Fusarium oxysporum [21]): 14 mm; zone of inhibition at 50 µg/mL (Aspergillus niger [22]): 28 mm; zone of inhibition at 25 µg/mL (Aspergillus niger [23]): 17 mm; zone of inhibition at 25 µg/mL (Candida albicans [24]): 22 mm; zone of inhibition at 50 µg/mL (Klebsiella pneumoniae [25]): 27 mm; zone of inhibition at 25 µg/mL (Bacillus subtilis [26]): 17 mm; zone of inhibition at 50 µg/mL (Candida albicans [27]): 27 mm; zone of inhibition at 100 µg/mL (Candida albicans [28]): 38 mm; zone of inhibition at 75 µg/mL (Klebsiella pneumoniae [29]): 33 mm; zone of inhibition at 100 µg/mL (Bacillus subtilis [30]): 36 mm; Activity (Staphylococcus aureus [31]): Tde; zone of inhibition at 100 µg/mL (Aspergillus niger [32]): 40 mm; MIC (Fusarium oxysporum [33]): 27 µg/mL (≈ 58.8 µM); MIC (Bacillus subtilis [34]): 26 µg/mL (≈ 56.6 µM); zone of inhibition at 75 µg/mL (Candida albicans [35]): 32 mm; zone of inhibition at 75 µg/mL (Fusarium oxysporum [36]): 27 mm
CC(C)(C)OC(=O)N[C@@H](Cc1c[nH]c2ccccc12)C(=O)Oc1ccc2c(=O)c3ccccc3oc2c1	41	29	19 (≈ 38.1 µM)	16 (≈ 32.1 µM)	20 (≈ 40.1 µM)	33	22	29	18 (≈ 36.1 µM)	37	22	24 (≈ 48.1 µM)	20 (≈ 40.1 µM)	41	40	40	30	35	30	36	zone of inhibition at 25 µg/mL (Escherichia coli [20]): 24 mm; zone of inhibition at 25 µg/mL (Fusarium oxysporum [21]): 21 mm; zone of inhibition at 50 µg/mL (Aspergillus niger [22]): 31 mm; zone of inhibition at 25 µg/mL (Aspergillus niger [23]): 24 mm; zone of inhibition at 25 µg/mL (Candida albicans [24]): 24 mm; zone of inhibition at 50 µg/mL (Klebsiella pneumoniae [25]): 29 mm; zone of inhibition at 25 µg/mL (Bacillus subtilis [26]): 23 mm; zone of inhibition at 50 µg/mL (Candida albicans [27]): 31 mm; zone of inhibition at 100 µg/mL (Candida albicans [28]): 42 mm; zone of inhibition at 75 µg/mL (Klebsiella pneumoniae [29]): 36 mm; zone of inhibition at 100 µg/mL (Bacillus subtilis [30]): 39 mm; Activity (Staphylococcus aureus [31]): Tde; zone of inhibition at 100 µg/mL (Aspergillus niger [32]): 44 mm; MIC (Fusarium oxysporum [33]): 21 µg/mL (≈ 42.1 µM); MIC (Bacillus subtilis [34]): 17 µg/mL (≈ 34.1 µM); zone of inhibition at 75 µg/mL (Candida albicans [35]): 37 mm; zone of inhibition at 75 µg/mL (Fusarium oxysporum [36]): 35 mm
